In ChEMBL document CHEMBL1148921, “Steroidal glycosides from the bulbs of Ornithogalum thyrsoides” (J Nat Prod, 2004) one finds IC50 data, which are given here for 15 molecules.

In general, IC50 refers to the point on the concentration scale where inhibition reaches its midpoint. The low end stands for inhibition by little substance, the high end for a need for much substance.

Test [1] has as its system HL-60. The test is described as follows: Cytotoxicity against human HL60 cells after 72 hrs by MTT assay. In kind it is functional, cell-based. The settings on record: HL-60, 72 h. In a few lines:
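HL-60 leukemia cells seeded in 96-well plates, held 24 h at 37 °C in 5% CO2/air, then given sample in EtOH-H2O (1:1) to final 0.1-20 µg/mL; solvent alone for controls. Exposure 72 h, then MTT for 4 h at 37 °C; cells and formazan pelleted, formazan dissolved in DMSO, A550 read. Triplicate; IC50 = concentration cutting viable cell number by 50%.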
(In general: Tetrazolium assays rely on reduction of a dye to a coloured formazan, in cell work by metabolically active cells.)

The test system of test [2] is HSC-2. The test is described as follows: Cytotoxicity against human HSC2 cells after 24 hrs by MTT assay. In kind it is functional, cell-based. Particulars: HSC-2, 24 h. In a few lines:
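HSC-2 monolayers kept in DMEM with 10% heat-inactivated FBS at 37 °C, 5% CO2. Trypsinized cells plated, grown 24 h, PBS-washed, exposed 24 h with or without compound. After PBS wash, 0.2 mg/mL MTT in DMEM/10% FBS for 4 h; cells lysed in DMSO and absorbance taken as relative viable cell number. IC50 reported.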

Converted amounts (≈) assume the structure as drawn.

For the molecule `COc1cc(C(=O)OC[C@H]2O[C@@H](O[C@@H]3C[C@H](O)C[C@@H]4CC[C@H]5[C@@H]6C[C@H](O[C@@H]7O[C@H](CO)[C@@H](O)[C@H](O)[C@H]7O)[C@H]([C@H](C)[C@@H](O)CCC(C)C)[C@@]6(C)CC[C@@H]5[C@]43C)[C@H](O)[C@@H](O)[C@@H]2O)cc(OC)c1OC`, the 50% inhibitory concentration (IC50) in test [1] was 5 µg/mL (≈ 5.23 µM); in test [2] it was more than 100 µg/mL.

Take `CC(C)=CC[C@H](O)[C@@H](C)[C@H]1[C@@H](O[C@@H]2O[C@@H](C)[C@H](O)[C@@H](O)[C@H]2O)C[C@H]2[C@@H]3CC[C@H]4C[C@@H](O)C[C@@H](O[C@@H]5O[C@@H](C)[C@H](O)[C@@H](O)[C@H]5O)[C@]4(C)[C@H]3CC[C@]12C`: the figures for the IC50 in test [1] and in test [2] were more than 10 µg/mL and more than 100 µg/mL, respectively.

For the molecule `CC(C)=CC[C@H](O)[C@@H](C)[C@H]1[C@@H](O[C@@H]2O[C@@H](C)[C@H](O)[C@@H](O)[C@H]2O)C[C@H]2[C@@H]3CC=C4C[C@@H](O)C[C@@H](O[C@@H]5O[C@@H](C)[C@H](O)[C@@H](O)[C@H]5O)[C@]4(C)[C@H]3CC[C@]12C`, the 50% inhibitory concentration (IC50) in test [1] is 5.1 µg/mL (≈ 7.04 µM); in test [2], more than 100 µg/mL.

As for `C[C@@H]1CC[C@@]2(OC1)O[C@H]1C[C@H]3[C@@H]4CC=C5C[C@@H](O)C[C@@H](O[C@@H]6OC[C@H](O)[C@H](O[C@@H]7OC[C@@H](O)[C@H](O)[C@H]7O)[C@H]6O[C@@H]6O[C@@H](C)[C@H](O)[C@@H](O)[C@H]6O)[C@]5(C)[C@H]4CC[C@]3(C)[C@H]1[C@@H]2C`, the IC50 is 1.9 µg/mL (≈ 2.26 µM) in test [1] and 21.2 µg/mL (≈ 25.2 µM) in test [2].

On to `C[C@@H]1CC[C@@]2(OC1)O[C@H]1C[C@H]3[C@@H]4CC[C@H]5C[C@@H](O)C[C@@H](O[C@@H]6O[C@H](CO)[C@@H](O)[C@H](O)[C@H]6O)[C@]5(C)[C@H]4CC[C@]3(C)[C@H]1[C@@H]2C`, for which the IC50 is 1.6 µg/mL (≈ 2.69 µM) in test [1] and 34.6 µg/mL (≈ 58.2 µM) in test [2].

Take `C[C@@H]1CC[C@@]2(OC1)O[C@H]1C[C@H]3[C@@H]4CC=C5C[C@@H](O)C[C@@H](O[C@@H]6OC[C@H](O)[C@H](O)[C@H]6O[C@@H]6O[C@@H](C)[C@H](O)[C@@H](O)[C@H]6O)[C@]5(C)[C@H]4CC[C@]3(C)[C@H]1[C@@H]2C`: the IC50 in test [1] was found to be 2.2 µg/mL (≈ 3.1 µM); in test [2] it was 19.9 µg/mL (≈ 28.1 µM).

As to `COc1cc(C(=O)OC[C@H]2O[C@@H](O[C@@H]3C[C@H](O)C[C@@H]4CC[C@H]5[C@@H]6C[C@H](O[C@@H]7O[C@H](CO)[C@@H](O)[C@H](O)[C@H]7O)[C@H]([C@H](C)[C@@H](O)CC=C(C)C)[C@@]6(C)CC[C@@H]5[C@]43C)[C@H](O)[C@@H](O)[C@@H]2O)cc(OC)c1OC`, the figures for the IC50 in test [1] and in test [2] were more than 10 µg/mL and more than 100 µg/mL, respectively.

Take `CC(C)CC[C@H](O)[C@@H](C)[C@H]1[C@@H](O[C@@H]2O[C@H](CO)[C@@H](O)[C@H](O)[C@H]2O)C[C@H]2[C@@H]3CC[C@H]4C[C@@H](O)C[C@@H](O[C@@H]5O[C@H](CO)[C@@H](O)[C@H](O)[C@H]5O)[C@]4(C)[C@H]3CC[C@]12C`: the IC50 in test [1] was more than 10 µg/mL; in test [2], more than 100 µg/mL.

For `CC(C)CC[C@H](O)[C@@H](C)[C@H]1[C@@H](O[C@@H]2O[C@@H](C)[C@H](O)[C@@H](O)[C@H]2O)C[C@H]2[C@@H]3CC=C4C[C@@H](O)C[C@@H](O[C@@H]5O[C@@H](C)[C@H](O)[C@@H](O)[C@H]5O)[C@]4(C)[C@H]3CC[C@]12C`, the IC50 in test [1] is more than 10 µg/mL; in test [2], more than 100 µg/mL.

On to `C[C@@H]1O[C@@H](O[C@H]2[C@H](O[C@@H]3C[C@H](O)CC4=CC[C@H]5[C@@H]6C[C@@H]7O[C@]8(C[C@H](O)[C@@H](C)CO8)[C@@H](C)[C@@H]7[C@@]6(C)CC[C@@H]5[C@]43C)OC[C@H](O)[C@@H]2O[C@@H]2OC[C@@H](O)[C@H](O)[C@H]2O)[C@H](O)[C@H](O)[C@H]1O`, for which the 50% inhibitory concentration (IC50) is more than 10 µg/mL in test [1] and more than 100 µg/mL in test [2].

On to `CC(=O)OC[C@H]1O[C@@H](O[C@H]2C[C@H]3[C@@H]4CC[C@H]5C[C@@H](O)C[C@@H](O[C@@H]6O[C@@H](C)[C@H](O)[C@@H](O)[C@H]6O)[C@]5(C)[C@H]4CC[C@]3(C)[C@H]2[C@H](C)[C@@H](O)CCC(C)C)[C@H](O)[C@@H](O)[C@@H]1O`, for which the IC50 in test [1] was 5.3 µg/mL (≈ 6.73 µM); in test [2], more than 100 µg/mL.

`CC(C)CC[C@H](O)[C@@H](C)[C@H]1[C@@H](O[C@@H]2O[C@H](CO)[C@@H](O)[C@H](O)[C@H]2O)C[C@H]2[C@@H]3CC[C@H]4C[C@@H](O)C[C@@H](O[C@@H]5O[C@@H](C)[C@H](O)[C@@H](O)[C@H]5O)[C@]4(C)[C@H]3CC[C@]12C`: the figures for the half-inhibitory concentration (IC50) in test [1] and in test [2] were more than 10 µg/mL and more than 100 µg/mL, respectively.

As for `CC(=O)OC[C@H]1O[C@@H](O[C@H]2C[C@H]3[C@@H]4CC[C@H]5C[C@@H](O)C[C@@H](O[C@@H]6O[C@@H](C)[C@H](O)[C@@H](O)[C@H]6O)[C@]5(C)[C@H]4CC[C@]3(C)[C@H]2[C@H](C)[C@@H](O)CCC(C)C)[C@H](O)[C@@H](O)[C@@H]1O[C@@H]1OC[C@](O)(CO)[C@H]1O`, the results for the IC50 in test [1] and in test [2] were more than 10 µg/mL and more than 100 µg/mL, respectively.

On to `C[C@@H]1O[C@@H](O[C@H]2[C@H](O[C@@H]3C[C@H](O)CC4=CC[C@H]5[C@@H]6C[C@@H]7O[C@]8(C[C@H](O)[C@@H](C)CO8)[C@@H](C)[C@@H]7[C@@]6(C)CC[C@@H]5[C@]43C)OC[C@H](O)[C@@H]2O)[C@H](O)[C@H](O)[C@H]1O`, for which the IC50 in test [1] was 5.2 µg/mL (≈ 7.17 µM); in test [2], more than 100 µg/mL.

As for `COc1cc([C@@H]2c3cc4c(cc3[C@@H](O[C@@H]3O[C@@H]5CO[C@@H](C)O[C@H]5[C@H](O)[C@H]3O)[C@H]3COC(=O)[C@H]23)OCO4)cc(OC)c1O` [ETOPOSIDE], the IC50 in test [1] amounted to 0.23 µg/mL (≈ 0.391 µM); in test [2] it was 24.4 µg/mL (≈ 41.5 µM).
